KCNQ1 inh: inhibitors of human KCNQ1 potassium channel; P51787; CHO-K1 KCNQ1, FluxOR thallium flux fluorescence; hits give high values; B-score at 10 µM; 310,000 tested, 1.3% active; AID 2642;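 active means compounds whose thallium flux B-score, printed positive for inhibition, exceeds three library SD while starting fluorescence stays within three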;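 further: channel opened by potassium depolarization with thallium stimulus after 20 min compound exposure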
Target sequence (P51787 whole entry, looked up): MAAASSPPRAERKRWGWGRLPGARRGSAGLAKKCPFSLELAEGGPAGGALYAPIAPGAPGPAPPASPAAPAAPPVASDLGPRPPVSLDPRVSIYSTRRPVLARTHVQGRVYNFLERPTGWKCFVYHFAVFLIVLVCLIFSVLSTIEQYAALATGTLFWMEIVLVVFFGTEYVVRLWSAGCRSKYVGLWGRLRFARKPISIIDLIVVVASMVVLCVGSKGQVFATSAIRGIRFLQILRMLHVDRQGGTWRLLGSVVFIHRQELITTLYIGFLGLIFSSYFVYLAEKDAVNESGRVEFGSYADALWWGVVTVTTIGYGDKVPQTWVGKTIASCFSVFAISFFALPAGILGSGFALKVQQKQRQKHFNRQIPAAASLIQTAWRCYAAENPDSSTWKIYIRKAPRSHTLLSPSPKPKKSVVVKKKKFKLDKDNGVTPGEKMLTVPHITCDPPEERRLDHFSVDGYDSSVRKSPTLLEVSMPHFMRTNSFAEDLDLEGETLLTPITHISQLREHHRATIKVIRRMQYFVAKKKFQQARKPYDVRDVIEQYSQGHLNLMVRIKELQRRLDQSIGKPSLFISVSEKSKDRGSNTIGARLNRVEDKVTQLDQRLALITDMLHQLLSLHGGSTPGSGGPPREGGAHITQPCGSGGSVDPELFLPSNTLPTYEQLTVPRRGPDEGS
hERG protect: shields human hERG channel from block by proarrhythmic agents | activation (rescue from dofetilide block), less the hit threshold, % at 10 µM | CHO-hERG, FluxOR thallium flux, dofetilide IC70 present | 310,000 tested, 0.51% active;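 active means activation above the mean of controls blocked by dofetilide plus 5 SD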;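 further: thallium influx through hERG after potassium depolarization seen as dye fluorescence rise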
KCNQ1 pot: potentiators or activators of human KCNQ1 potassium channel | CHO-K1 KCNQ1, thallium flux FluxOR fluorescence; hits give high values | B-score at 10 µM | 310,000 tested, 0.35% active | AID 2648;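 active means fluorescence ratio B-score, a plate-corrected score, at least three library SD, with initial intensity B-score within 5 SD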
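System: Stable KCNQ1 CHO-K1 line | Incubation: 90 min dye loading and 20 min compound exposure, both at room temperature | Measure: Ratio B score | Medium: Assay buffer for compound exposure, DMSO matched across wells | Compound dosing: Single-concentration screen | Probe or stimulus: K+/Tl+ depolarizing stimulus | Measured by: Kinetic FluxOR fluorescence, 10 s baseline plus 110 s post-stimulus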
Kir21 block: Kir2.1 (mouse) channel inhibition; AID 1672; 310,000 tested, 0.85% active; P35561; B-score at 10 µM; HEK293-Kir2.1, FluxOR thallium flux fluorescence; hits give low values;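 active means fluorescence ratio B-score at or below minus 3 SD of library scores, with starting-brightness B-score within 2 SD, cut at about -4.2 in these data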;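 further: channel flux triggered by added potassium and thallium sulfate stimulus; B-score of peak minus minimum fluorescence over baseline after thallium stimulus; more negative B-score means stronger Kir2.1 block with less thallium influx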
KCNK9 inh: blocks the human KCNK9 two-pore domain potassium channel. Q9NPC2. HEK293 KCNK9, FluxOR thallium flux fluorescence; hits give low values. B-score at 10 µM. 310,000 tested, 1.2% active;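 active means ratio B-score over 3 SD below the library mean, with starting fluorescence within 5 SD of its mean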;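 further: negative B-score means less thallium flux so channel inhibition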
KCNK3 block: human KCNK3 channel inhibition, primary screen; O14649; CHO-KCNK3 thallium flux, FluxOR fluorescence; hits give low values; B-score at 10 µM; 340,000 tested, 0.84% active;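 active means B-score under library mean minus 4 SD, starting fluorescence ratio at most library mean plus 5 SD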;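 further: more negative B-score means stronger inhibition of thallium flux through KCNK3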
KCNQ1 inh valid: confirmation of human KCNQ1 potassium channel inhibitors; shares compounds with KCNQ1 inh; KCNQ1 cell line, FluxOR thallium flux fluorescence; inhibition, % at 10 µM; 1,600 tested, 93% active;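 active means primary screen active, with duplicate mean exceeding buffer control mean plus 3 SD of buffer wells, cut at about 28% in these data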;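 further: 0% = buffer control ratio and 100% = XE991 inhibitor control ratio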
CHO KCNQ1 ctr: counter-screen for KCNQ1 inhibitors: effect in parental CHO cells. shares compounds with KCNQ1 inh. parental CHO-K1, FluxOR thallium flux fluorescence ratio; hits give low values; zero means no signal rise above baseline. fluorescence ratio (Tl flux) at 10 µM. 1,600 tested, 21% active. AID 588366;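 active means mean of duplicate thallium-flux fluorescence ratios in parental host cells more than 5 SD below the buffer control mean, cut at about 0.38 in these data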;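 further: ratio is peak minus minimum fluorescence divided by baseline fluorescence; actives read low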
KCNQ1 APC inh: confirmation of human KCNQ1 potassium channel inhibitors by electrophysiology | shares compounds with KCNQ1 inh | KCNQ1-CHO cells, automated patch clamp current | calls only at 10 µM | 490 tested, 20% active | AID 624120;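 active means KCNQ1 current drop exceeding 3 SD of negative control wells, seen in both duplicate runs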;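 further: steady state current during a 2 s step from -80 to +40 mV; negative values mean current inhibition and positive values mean potentiation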
KCNQ2 spec: KCNQ1 inhibitor that also blocks rat KCNQ2 channel. shares compounds with KCNQ1 inh. KCNQ2 cells, FluxOR thallium flux fluorescence. inhibition, % at 10 µM. 1,600 tested, 71% active. AID 651746;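 active means mean percent inhibition of the KCNQ2 thallium signal more than 5 SD above the buffer-only control wells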;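 further: KCNQ2 expressed in CHO cells; 0% = buffer control wells and 100% = XE-991 inhibitor control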
KCNQ1-KCNE1 inh: KCNQ1 inhibitor that also blocks human KCNQ1/KCNE1 channel | shares compounds with KCNQ1 inh | KCNQ1/KCNE1 cells, FluxOR thallium flux fluorescence | inhibition, % at 10 µM | 1,600 tested, 77% active | AID 652147;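 active means mean percent inhibition of duplicate wells above the buffer-only control mean plus 3 SD of those controls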;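 further: 0% = buffer only wells and 100% = XE-991 inhibitor control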
* = called active by the depositor; i = inactive; nt = no result shown; + = active, no number. Compounds with a hit are over-represented: about 3.7% of the library has one in this group of screens.

SMILES	KCNQ1 inh	hERG protect	KCNQ1 pot	Kir21 block	KCNK9 inh	KCNK3 block	KCNQ1 inh valid	CHO KCNQ1 ctr	KCNQ2 spec	KCNQ1-KCNE1 inh	others
Cc1cc(-c2ccc(S(=O)(=O)N(C)c3ccc(C)c(C)c3)s2)on1	9*	-6	i	0.7	i	i	128*	0.34*	143%*	150%*
CCN(CC(O)c1cccc(O)c1)C(=O)C12CC3CC(CC(C3)C1)C2 (stereo unspecified)	6*	-6	i	-3.2	i	i	66*	0.45	77%*	43%*
CC(=O)N1CCN=C1SCc1cccc(C)c1	i	-2	i	0.18	i	i	nt	nt	nt	nt
COc1ccc(-c2nc(N3CCCCCC3)sc2C(=O)c2ccccc2)cc1	7*	-16	i	-1.1	i	i	56*	0.43	105%*	86%*
CC1(C)Cc2c(cnn2-c2ccc(F)cc2)C(NC(=O)C2CCC2)C1 (stereo unspecified)	8*	-6	i	-0.53	i	i	103*	0.46	70%*	112%*	KCNQ1 APC inh=+
CCOC(=O)Nc1ccc2c(c1)N(C(=O)CN)c1ccccc1CC2	i	-6	i	-1.7	i	i	nt	nt	nt	nt
NS(=O)(=O)c1cccc(NC(=O)Nc2ccc(Cl)cc2)c1	8*	-13	i	1.6	i	i	137*	0.43	101%*	108%*	KCNQ1 APC inh=i
COCCN(Cc1ccccc1)C(=O)c1cccc(S(=O)(=O)N(C)c2c(C)n(C)n(-c3ccccc3)c2=O)c1	i	-14	i	1.1	i	i	nt	nt	nt	nt
O=C1COc2ccc(C(=O)NCc3ccc4c(c3)OCO4)cc2N1	7*	-11	i	1.3	i	i	104*	0.48	86%*	112%*	KCNQ1 APC inh=+
CCn1nc(C)cc1-c1nnc(SCC(=O)Nc2ccccc2)n1CCCOC	i	-9	i	0.2	i	i	nt	nt	nt	nt
CCOC(=O)Cc1nn[nH]n1	7*	-3	i	-0.02	i	i	0	0.48	i	37%*
CC(C)(C)NC(=O)c1cccc2c1OC(C)(C)C2	i	-9	i	-0.18	i	i	nt	nt	nt	nt
CN1CCN(c2ccc(-c3ccnn3C(=O)Nc3cccc(C(F)(F)F)c3)cc2)CC1	i	-8	i	-1.3	i	i	nt	nt	nt	nt
NC(=O)CNC(=O)C1CCN(S(=O)(=O)c2ccc(-n3cnnn3)cc2)CC1	i	-4	i	-0.57	i	i	nt	nt	nt	nt
O=C(Nc1ccc(N2CCOCC2)cc1)c1ccc([N+](=O)[O-])o1	i	-6	i	0.18	i	i	nt	nt	nt	nt
CC(C)c1cc(C(=O)N2CCN(C(c3ccccc3)c3ccccc3)CC2)no1	7*	-7	i	-0.63	-7.9*	i	108*	0.41	103%*	110%*	KCNQ1 APC inh=i
CCCCn1c(N)c(N(CCOC)C(=O)c2c(CC)noc2C)c(=O)[nH]c1=O	nt	nt	nt	nt	nt	i	nt	nt	nt	nt
Cc1sc(NC(=O)CSc2ncn(-c3ccccc3)n2)nc1-c1ccccc1	6*	-2	i	-1.2	i	i	32*	0.48	77%*	i
O=C(COc1cccc(Cl)c1Cl)Nc1ccc2c(c1)CCC2	i	-5	i	-0.47	i	i	nt	nt	nt	nt
Cc1cc(C)c(S(=O)(=O)NC2CC(C)(C)NC(C)(C)C2)cc1Br	i	0	i	-2.8	i	i	nt	nt	nt	nt
COc1ccc(-c2csc3ncnc(N4CCN(c5ccccc5Cl)CC4)c23)cc1	9*	-11	i	0.06	i	i	105*	0.38*	96%*	90%*

Assay outcomes from PubChem.
